Source: PubChem BioAssay (several laboratories)
The list is not random: actives were taken first. Their share in the collection is about 3.6%.
RAM network inh: inhibitors of the yeast RAM network, primary screen, dse1pr::URA3 reporter, 5-FOA selection | S. cerevisiae dse1pr::URA3 reporter, 5-FOA growth OD615, 2 d; analog-sensitive cbk1-as2 kinase mutant strain | inhibition, % at 50 µM | actives 1.8% (n = 190,000) | AID 868, 2007;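 active = inhibition above a set limit, 3 SD over mean compound inhibition, cut at about 8.4% in these data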;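 note: 0% = DMSO-only wells with no growth and 100% = 10 µM 1-NA-PP1 full growth; inhibition rescues growth on 5-FOA so higher OD means more RAM inhibition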
Phagocytosis inh: inhibitors of macrophage phagocytosis, primary screen, imaging, J774A.1 cells, IgG beads. inhibition, % at 5 µM. actives 0.07% (n = 110,000). J774A.1 macrophage IgG-bead phagocytosis;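 active = inhibition above the mean of the plate negative controls plus 5 SD, cut at about 13% in these data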;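 note: phagocytic index as fraction of beads internalized from green versus red external bead signal; plate controls were DMSO negative control for no effect and cytochalasin-D positive control for full effect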
BB579 growth dn: growth inhibitors of yeast BB579 in restrictive medium, primary screen, yeast lifespan-shortening project, S. cerevisiae; OD615, 48 h; inhibition, % at 10 µM; actives 0.51% (n = 140,000); AID 804, 2007;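 active = inhibition above a set limit, 3 SD over the mean compound inhibition, cut at about 44% in these data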
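Assay system – yeast BB579 (DeaD) · Dosing – single compound dose of 10 µM, 0.25% DMSO final · Detection – OD615 turbidity measurement · Buffer or medium – CSMM-D restrictive synthetic medium containing dextrose (glucose) · Benchmarks – positive control amphotericin B 10 µg/mL · Incubation – 48 h exposure, 30 °C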
Measles CPE: compounds protecting cells from measles virus cytopathic effect, primary screen, measles RdRp inhibitor project, single point, MLSMR library, absorbance; AID 841, 2007; Measles virus-infected cells, CPE protection; protection (pct of control), % at 4 µM; actives 1.5% (n = 140,000); in the data active = protection mostly above about 24%, no sharp cut-off; inactive = mostly below about 26%
Yeast life ext: compounds extending yeast replicative lifespan, primary screen, S. cerevisiae, OD615; S. cerevisiae growth with nicotinamide; deaD strain in restrictive glucose medium; inhibition of the nicotinamide effect, % at 10 µM; actives 0.68% (n = 130,000);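 active = inhibition above a set limit, placed 3 SD over the median of all compounds, cut at about 26% in these data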;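 note: 0% = nicotinamide-treated wells and 100% = cells grown without nicotinamide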
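Assay system: engineered S. cerevisiae DeaD replicative-lifespan strain, galactose-grown log-phase cells; medium: restrictive CSMM-D dextrose medium; also added: nicotinamide, 1.5 mM, co-present with compound; schedule: 48 h compound exposure at 30 °C, humidified; detection: absorbance at 615 nm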
* = called active by the depositor.

Results for CC(C)n1nnnc1-c1ccc(Cl)cc1 ?
RAM network inh: -1

Results for O=C(CSc1nc(C2CC2)nc2ccccc12)Nc1ccccc1N1CCOCC1 ?
RAM network inh: 5

How did CSC1=NSC2=NC(=O)/C(=C/c3coc4ccccc4c3=O)C(=N)N12 do in these assays?
RAM network inh: 3; Phagocytosis inh: -4; BB579 growth dn: 68*; Measles CPE: 9; Yeast life ext: 8

How did Cn1c(SCC(=O)N2CCOCC2)nc2sc3c(c2c1=O)CCCC3 do in these assays?
RAM network inh: 4; Phagocytosis inh: 2; BB579 growth dn: 1; Measles CPE: 38*; Yeast life ext: -30

Results for COc1ccc(S(=O)(=O)N(C)C)cc1NC(=O)COC(=O)c1nn(C)c(=O)c2ccccc12 ?
RAM network inh: 2

How did CCCOc1cccc(-c2nn(-c3ccccc3)cc2/C=C(\C#N)C(=O)NCCCn2ccnc2)c1 do in these assays?
RAM network inh: -1; Phagocytosis inh: -2; BB579 growth dn: -24; Measles CPE: 7; Yeast life ext: -4

Results for O=c1c(-c2nnc(SCc3ccc(Cl)cc3)o2)cccn1Cc1ccccc1 ?
RAM network inh: 6; BB579 growth dn: -98; Measles CPE: 26; Yeast life ext: 6

How did Cc1cc(C(=O)CSc2ccc3c(c2)OCCO3)c(C)n1C1CC1 do in these assays?
RAM network inh: 5; Phagocytosis inh: 1; BB579 growth dn: -2; Measles CPE: 3; Yeast life ext: -1

What do the screens show for `CCOCCCNC(=O)C(c1ccc(C)cc1)N(Cc1cccs1)C(=O)c1ccccc1O` (stereo not given)?
RAM network inh: 5

What do the screens show for `COc1ccc(NC(=O)CCC(=O)N(Cc2ccc(OC)c(OC)c2)c2nccs2)cc1`?
RAM network inh: 10*; Phagocytosis inh: -11; BB579 growth dn: -7; Measles CPE: 14; Yeast life ext: 1

Results for CC1=CC(=C(C#N)C#N)C=C(C)N1Cc1ccccc1 ?
RAM network inh: 0

Results for O=C(Nc1nc(=S)ss1)c1ccc(Cl)cc1Cl ?
RAM network inh: 0; BB579 growth dn: -18; Measles CPE: 13; Yeast life ext: -9

What do the screens show for `CC(C)(C)OC(=O)C(Cl)(C(=O)OC(C)(C)C)c1ccc2nnnn2n1`?
RAM network inh: 3

What do the screens show for `O=C(/C(=C/c1ccccc1)n1cncn1)c1ccc(Cl)cc1Cl`?
RAM network inh: -1; Phagocytosis inh: -7; BB579 growth dn: 12; Measles CPE: 11; Yeast life ext: 49*

How did O=C(COC(=O)c1cccc(S(=O)(=O)N2CCc3ccccc32)c1)Nc1ncc(Cl)cc1Cl do in these assays?
RAM network inh: 3; Phagocytosis inh: -5; BB579 growth dn: -48; Measles CPE: 6; Yeast life ext: 0

Results for O=C(CSc1nccn1-c1ccccc1)c1ccc(Br)cc1 ?
RAM network inh: 11*; BB579 growth dn: -17; Measles CPE: 12; Yeast life ext: -8

How did Cc1cc(N2CCN(c3ccccc3)CC2)n2cc(-c3ccccc3)nc2n1 do in these assays?
RAM network inh: 1; BB579 growth dn: -9; Measles CPE: 4; Yeast life ext: -11

What do the screens show for `CC1CCN(S(=O)(=O)c2ccc(S(=O)(=O)N3CCC4(CC3)OCCO4)cc2)CC1`?
RAM network inh: 0; Phagocytosis inh: 2; BB579 growth dn: -24; Measles CPE: 13; Yeast life ext: 3

How did CC(=O)OC1CSC2c3ccccc3C(=O)N2Cc2sccc21 (stereo not given) do in these assays?
RAM network inh: 0

How did CC1C/C(=C\c2cccnc2)C(=O)/C(=C/c2cccnc2)C1 (stereo not given) do in these assays?
RAM network inh: 2; Phagocytosis inh: -9; BB579 growth dn: -4; Measles CPE: 0; Yeast life ext: 70*

How did Cc1cccc(N(C(=O)CCC(=O)Nc2nccs2)C(C(=O)NC(C)(C)C)c2ccc(O)cc2)c1 (stereo not given) do in these assays?
RAM network inh: 2

What do the screens show for `CC(=O)c1c(C)n(C)c2ccc(O)cc12`?
RAM network inh: 0; Phagocytosis inh: -1; BB579 growth dn: -18; Measles CPE: 39*; Yeast life ext: -9

How did CN1CCN(C2=Cc3cc(Cl)ccc3Sc3cc(F)ccc32)CC1 do in these assays?
RAM network inh: 3; BB579 growth dn: 98*; Measles CPE: 9

How did Cc1ccc(O)c(-c2cc(C(=O)Nc3ccc(S(=O)(=O)N4CC(C)OC(C)C4)cc3)[nH]n2)c1 (stereo not given) do in these assays?
RAM network inh: 8.9*; Phagocytosis inh: 0; BB579 growth dn: -71; Measles CPE: 15; Yeast life ext: -3

What do the screens show for `COc1cc(C)ccc1OCCOc1c(Cl)cc(Cl)cc1Cl`?
RAM network inh: 9.9*; Phagocytosis inh: -3; BB579 growth dn: -28; Measles CPE: 7; Yeast life ext: -13

Results for Cc1ccnc(SCc2cc(=O)c(OC(=O)c3ccco3)co2)n1 ?
RAM network inh: 0; Phagocytosis inh: -13; BB579 growth dn: -18; Measles CPE: 14; Yeast life ext: 42*

Results for Cc1noc(C)c1C(=O)NCc1cccs1 ?
RAM network inh: 2; BB579 growth dn: -42; Measles CPE: 44*; Yeast life ext: -9

How did Cn1c(N)c(S(=O)(=O)c2ccc(Br)cc2)c2nc3ccccc3nc21 do in these assays?
RAM network inh: 9.7*; Phagocytosis inh: 1; BB579 growth dn: -33; Measles CPE: 3; Yeast life ext: -25

Results for CCc1ccc(C(CC(=O)c2ccc(Cl)cc2)C(=O)O)cc1 (stereo not given) ?
RAM network inh: 3; BB579 growth dn: -69; Measles CPE: 20; Yeast life ext: 31*

Results for CS(=O)(=O)N1CCC(C(=O)Nc2cccc(C(F)(F)F)c2)CC1 ?
RAM network inh: -1; Phagocytosis inh: -1; BB579 growth dn: -8; Measles CPE: 19; Yeast life ext: -5

Results for Cc1ccc(C(=O)NC(=S)Nc2ccc(Oc3ccc(Cl)cc3)cc2)cc1 ?
RAM network inh: 6; BB579 growth dn: -10; Measles CPE: 11; Yeast life ext: 1

Results for O=C(NCc1ccccc1)C1=C[C@@H](c2csc3ccccc23)C[C@@H](OCCCCO)O1 ?
RAM network inh: 11*

How did COc1cc(OC)c(NC(=O)Cn2cccc2)cc1Cl do in these assays?
RAM network inh: 1; Phagocytosis inh: 0; BB579 growth dn: 4; Measles CPE: 36; Yeast life ext: -9
